For assay [1], the target named is Muscarinic acetylcholine receptor. Description: (§1) Agonist activity at muscarinic acetylcholine receptor in isolated guinea pig ileum. It counts as functional, tissue-based, Cavia porcellus.
The target is the same in assay [2]. Briefly: In Vitro binding affinity to the muscarinic acetylcholine receptor site in rat brain by using [3H]QNB as the radioligand. It counts as tissue-based.
For assay [3] the target is unchanged. Briefly: In vitro binding affinity to muscarinic acetylcholine receptor site in rat brain assayed using [3H]oxotremorine-M as the radioligand. It counts as tissue-based.
For assay [4], the target named is Muscarinic acetylcholine receptor (Rattus norvegicus) (UniProt P08482+P08483+P08485+P08911+P10980).
Assay [5] addresses Muscarinic acetylcholine receptor M3 (Cavia porcellus) (UniProt Q8VH26). Briefly: Antagonist activity at muscarinic acetylcholine receptor in isolated guinea pig ileum. It is filed as functional, tissue-based. An outline of the steps: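 Isolated guinea pig ileum in tyrode solution; agonist dose-response curves built sequentially with 30-s contact time. Antagonist added to the tyrode 5 min before agonist responses were retested. K_B from regression analysis using at least four points, n = 4-8 per point.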

Assay [6] has as its target Muscarinic acetylcholine receptor (Cavia porcellus). Briefly: Antagonist activity at muscarinic acetylcholine receptor in isolated guinea pig ileum.
The target of assay [7] is Muscarinic acetylcholine receptor. Described as §1. It counts as functional, tissue-based, Cavia porcellus. An outline of the steps: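 Isolated ileum in Tyrode solution. Cumulative-free sequential agonist dose-response curves, 30-s contact time per dose. Contraction read out; EC50 derived from the curves. Efficacy expressed as percent of maximal contraction relative to the full agonist acetylcholine.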
This is another data set of the same source.

In assay [8] the target is Muscarinic acetylcholine receptor (Cavia porcellus). Briefly: Antagonistic activity at muscarinic acetylcholine receptor in isolated guinea pig ileum.

Sequence of Muscarinic acetylcholine receptor M3 (Cavia porcellus) (Q8VH26 1-587): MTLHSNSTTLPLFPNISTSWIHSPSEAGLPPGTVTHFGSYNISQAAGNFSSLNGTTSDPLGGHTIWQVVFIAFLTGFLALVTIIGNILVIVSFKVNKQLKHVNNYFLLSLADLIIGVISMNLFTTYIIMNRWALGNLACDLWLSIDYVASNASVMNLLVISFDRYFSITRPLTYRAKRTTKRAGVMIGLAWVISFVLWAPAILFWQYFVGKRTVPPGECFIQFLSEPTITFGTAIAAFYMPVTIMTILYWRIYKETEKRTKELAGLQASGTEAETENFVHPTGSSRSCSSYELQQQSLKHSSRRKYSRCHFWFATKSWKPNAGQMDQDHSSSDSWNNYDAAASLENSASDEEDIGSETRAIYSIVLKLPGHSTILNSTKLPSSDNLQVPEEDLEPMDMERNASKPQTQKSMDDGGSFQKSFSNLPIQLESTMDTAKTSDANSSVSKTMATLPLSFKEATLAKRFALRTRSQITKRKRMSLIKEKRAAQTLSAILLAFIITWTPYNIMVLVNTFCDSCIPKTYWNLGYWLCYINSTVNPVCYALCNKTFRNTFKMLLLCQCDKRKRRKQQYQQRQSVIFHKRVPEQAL

On to `CN1CCC=C(c2nc(CC3CC3)no2)C1.O=C(O)C(=O)O`, for which the EC50 – broadly, the concentration that produces a half-maximal response – in assay [1] came out at 1000 nM. Also, the IC50 – broadly, the concentration that inhibits the measured activity by half – in assay [2] stood at 11300 nM; in assay [3], 7.8 nM. For the same molecule, the Muscarinic agonist index in assay [4] was determined as 235.

In turn, `COCc1noc(C2=CCCN(C)C2)n1.O=C(O)C(=O)O` registered an EC50 in assay [1] of 420 nM. Besides, the IC50 in assay [2] was determined as 66900 nM; in assay [3], 43.5 nM. Moreover, in assay [4], the Muscarinic agonist index was 249.

The molecule `CCCCCCCCc1noc(C2=CCCN(C)C2)n1.O=C(O)C(=O)O` yielded an EC50 in assay [1] of 1460 nM. Moreover, the IC50 worked out at 11000 nM in assay [2] and 59.9 nM in assay [3]. This molecule displayed a Muscarinic agonist index in assay [4] of 30.

`CCCCc1noc(C2=CCCN(C)C2)n1.O=C(O)C(=O)O` came in with an EC50 in assay [1] of 150 nM. The IC50 was 15800 nM in assay [2] and 14.1 nM in assay [3]. Also, the Muscarinic agonist index in assay [4] stood at 181.

As to `CCCCc1noc(C2=CC(C)CNC2)n1` (configuration not stated), the EC50 in assay [1] is > 30000 nM. Moreover, the IC50 in assay [2] came to 64300 nM; in assay [3], 685 nM. The Muscarinic agonist index in assay [4] was 15.

As for `CCCCc1noc(C2=CCCNC2)n1`, the concentration giving a half-maximal response (EC50) in assay [1] was found to be 320 nM. The IC50 stood at 25300 nM in assay [2] and 12.1 nM in assay [3]. The Muscarinic agonist index in assay [4] amounted to 339.

Take `CCOCCc1noc(C2=CCCN(C)C2)n1.O=C(O)C(=O)O`: in assay [1], the EC50 was found to be 1280 nM. For the same molecule, the figures for the IC50 in assay [2] and in assay [3] were 42800 nM and 107 nM, respectively. In assay [4], this molecule returned a Muscarinic agonist index of 65.

For `CN1CCC=C(c2nc(C(C)(C)C)no2)C1.O=C(O)C(=O)O`, the EC50 in assay [1] was > 30000 nM. The IC50 in assay [2] was 9000 nM; in assay [3], 286 nM. The same molecule had a Muscarinic agonist index in assay [4] of 5. The Kb (in general, the equilibrium dissociation constant of an antagonist, usually derived from a functional assay) in assay [5] is 200 nM.

As to `CCc1nc(C2=CCCN(C)C2)no1.O=C(O)C(=O)O`, the Kb in assay [6] was 5750 nM. Moreover, in assay [1], the concentration giving a half-maximal response (EC50) was > 30000 nM. Moreover, the IC50 came to 156000 nM in assay [2] and 954 nM in assay [3]. This molecule also displayed a Muscarinic agonist index in assay [4] of 26.

Take `CCCCc1noc(C2CN3CCC2CC3)n1` (configuration not stated): the IC50 in assay [2] is 1500 nM; in assay [3], 58.5 nM. For the same molecule, the EC50 in assay [7] was > 30000 nM. Also, the Muscarinic agonist index in assay [4] was determined as 4. Further, in assay [5], the Kb was found to be 70 nM.

For the molecule `CCCc1noc(C2=CCCN(C)C2)n1.O=C(O)C(=O)O`, the concentration for a half-maximal effect (EC50) in assay [1] came out at 100 nM. Moreover, the IC50 is 17400 nM in assay [2] and 6.3 nM in assay [3]. In addition, the Muscarinic agonist index in assay [4] was 447.

Turning to `CN1CCC=C(c2nc(C3CCCC3)no2)C1.O=C(O)C(=O)O`, the EC50 in assay [1] is > 30000 nM. Besides, the IC50 in assay [2] worked out at 10800 nM; in assay [3] it was 102 nM. In assay [4], this molecule came in with a Muscarinic agonist index of 15. In assay [5], this molecule returned a Kb of 1550 nM.

For the molecule `CCCCc1noc(C2=CCCN(CC)C2)n1`, the EC50 in assay [1] was > 30000 nM. Moreover, the IC50 in assay [2] turned out to be 20600 nM; in assay [3], 86.2 nM. Also, the Muscarinic agonist index in assay [4] was determined as 39. The same molecule returned a Kb in assay [5] of 700 nM.

Molecule `CCc1noc(C2=CCCN(C)C2)n1.O=C(O)C(=O)O` displayed an EC50 in assay [1] of 200 nM. The IC50 came out at 35300 nM in assay [2] and 11 nM in assay [3]. The molecule further gave a Muscarinic agonist index in assay [4] of 520.

As for `CCCCc1noc(C2=CCC3CCC2N3C)n1` (configuration not stated), the EC50 in assay [1] is > 30000 nM. In addition, the IC50 in assay [2] is 8900 nM; in assay [3], 181 nM. This molecule also gave a Muscarinic agonist index in assay [4] of 8. This molecule also yielded a Kb in assay [5] of 220 nM.

As for `CN1CCC=C(c2nc(C3CCC3)no2)C1.O=C(O)C(=O)O`, the IC50 in assay [2] was found to be 12900 nM; in assay [3], 191 nM. The Kb in assay [8] came to 650 nM. Further, the EC50 in assay [7] was > 30000 nM. For the same molecule, in assay [4], the Muscarinic agonist index is 11.

As for `CN1CCC=C(c2nc(C3CCCCCC3)no2)C1.O=C(O)C(=O)O`, the EC50 in assay [1] is > 30000 nM. Also, the results for the IC50 in assay [2] and in assay [3] were 16000 nM and > 850 nM, respectively. Besides, in assay [4], the Muscarinic agonist index was < 3. The same molecule had a Kb in assay [5] of 160 nM.

With `Cc1nc(C2=CCCN(C)C2)no1.O=C(O)C(=O)O`, the Kb in assay [6] is 8000 nM. The EC50 in assay [1] was > 30000 nM. Moreover, the IC50 in assay [2] was 401000 nM; in assay [3], 955 nM. The same molecule came in with a Muscarinic agonist index in assay [4] of 68.

Take `CCCCc1noc(C2=CCC(C)N(C)C2)n1` (configuration not stated): the EC50 in assay [1] is > 30000 nM. For the same molecule, the IC50 was 10200 nM in assay [2] and 145 nM in assay [3]. For the same molecule, the Muscarinic agonist index in assay [4] amounted to 11. Also, the Kb in assay [5] turned out to be 130 nM.

In turn, `CCCCCc1noc(C2=CCCN(C)C2)n1.O=C(O)C(=O)O` came in with an EC50 in assay [1] of 620 nM. Moreover, the values for the IC50 in assay [2] and in assay [3] were 6700 nM and 36.9 nM, respectively. For the same molecule, in assay [4], the Muscarinic agonist index was found to be 29.

With `CCCc1nc(C2=CCCN(C)C2)no1.O=C(O)C(=O)O`, the EC50 in assay [1] is > 30000 nM. For the same molecule, the IC50 stood at 88000 nM in assay [2] and 681 nM in assay [3]. The Muscarinic agonist index in assay [4] turned out to be 80. The molecule further had a Kb in assay [5] of 3380 nM.

Molecule `COCCc1noc(C2=CCCN(C)C2)n1.O=C(O)C(=O)O` gave an EC50 in assay [1] of 720 nM. The IC50 in assay [2] is 41500 nM; in assay [3], 144 nM. The molecule further returned a Muscarinic agonist index in assay [4] of 47.

In turn, `Cc1noc(C2=CCCN(C)C2)n1.O=C(O)C(=O)O` had an EC50 in assay [1] of 32 nM. Further, the IC50 in assay [2] amounted to 41000 nM; in assay [3], 12.3 nM. For the same molecule, the Muscarinic agonist index in assay [4] is 540.

Molecule `CCCCCCCc1noc(C2=CCCN(C)C2)n1.O=C(O)C(=O)O` yielded an EC50 in assay [1] of 130 nM. Further, the IC50 was determined as 9100 nM in assay [2] and 28.3 nM in assay [3]. This molecule also displayed a Muscarinic agonist index in assay [4] of 52.

In the case of `CN1CCC=C(c2nc(C3CC3)no2)C1.O=C(O)C(=O)O`, in assay [1], the EC50 is > 30000 nM. Moreover, the IC50 in assay [2] is 6800 nM; in assay [3] it was 78 nM. For the same molecule, in assay [4], the Muscarinic agonist index was 14. In addition, the Kb in assay [5] was found to be 150 nM.

Consider `CC(C)c1noc(C2=CCCN(C)C2)n1.O=C(O)C(=O)O`, for which, in assay [1], the EC50 was > 30000 nM. Further, the IC50 in assay [2] was 15800 nM; in assay [3], 182 nM. Moreover, the Muscarinic agonist index in assay [4] was found to be 14. Besides, in assay [5], the Kb amounted to 200 nM.

(Values after ChEMBL document CHEMBL1125247, “Muscarinic cholinergic agonists and antagonists of the 3-(3-alkyl-1,2,4-oxadiazol-5-yl)-1,2,5,6-tetrahydropyridine type. Synthesis and structure-activity relationships” (J Med Chem, 1991).)
